Drawing on ChEMBL document CHEMBL1124297, “7-Aminoquinolines. A novel class of agents active against herpesviruses” (J Med Chem, 1988), this text covers selectivity ratio and IC50 for 30 compounds.

Series [1] deals with Human alphaherpesvirus 1. In words: In vitro therapeutic index as ratio of cytotoxicity to inhibition of viral replication. Type of series: organism-based. The conditions noted are these: human alphaherpesvirus 1, in vitro; read-out: Therapeutic index. The method, boiled down: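 Ratio of the cytotoxicity I50 to the HSV-1 replication I50, rounded to the nearest whole number. Cytotoxicity I50 was the mean of four I50 values (Lowry protein, 3H-amino acid uptake, diphenylamine DNA, [3H]thymidine uptake) in uninfected KB cells after 20 h. Replication I50 was from plaque titers of infected KB cultures after 20 h.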

In series [2] the test system is Human alphaherpesvirus 1. In words: Inhibitory activity against herpes simplex virus type-1 (HSV-1) replication in KB cells. Type of series: functional, organism-based. As to conditions: Human alphaherpesvirus 1, KB. The method, boiled down:
(§1)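 HSV-1 (HF strain)-infected KB cells were treated in duplicate for 20 h with five or six half-log dilutions of compound. The disrupted cultures were serially diluted onto BHK 21/4 cells, and titers were determined by counting macroscopic plaques. I50 came from linear regression of log concentration versus % inhibition of viral replication. Each assay included 10 µg/mL ara-A as positive control, and a set was rejected if ara-A deviated by more than 1.5 SD.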

A further series has as its system KB (Homo sapiens). In words: In vitro cytotoxicity in uninfected KB cells; Low drug solubility.
The test system of series [3] is Human alphaherpesvirus 1. In words: Inhibitory activity against herpes simplex virus type-1 (HSV-1) replication in infected KB cells. Type of series: functional, organism-based. The conditions noted are these: Human alphaherpesvirus 1, KB. The method, boiled down: as §1

In brackets after ≈: the same amount, converted by molar mass. Where only a bound is given, the exact number is not on record here.

For `Cc1cn([C@@H]2O[C@H](CO)[C@@H](O)[C@@H]2O)c(=O)[nH]c1=O`, in the series on Human alphaherpesvirus 1 [1], the selectivity ratio was determined as 833. For the same compound, in the series on Human alphaherpesvirus 1 [2], the IC50 was determined as 0.6 µg/mL (≈ 2.32 µM).
As for `CN(C)c1ccc2ccc(N(C)C)nc2c1`, the selectivity ratio with Human alphaherpesvirus 1 [1] was determined as 3. This compound displayed an IC50 in the series on Human alphaherpesvirus 1 [2] of 6 µg/mL (≈ 27.9 µM).
As to `Cc1cc(Cl)nc2cc(N)ccc12`, the selectivity ratio in the series with Human alphaherpesvirus 1 [1] turned out to be 3. In the series with Human alphaherpesvirus 1 [2], this compound registered a half-maximal inhibitory concentration (IC50) of 53 µg/mL (≈ 275 µM).
Take `CN(C)c1ccc2ccc(N)cc2n1`: in the series on Human alphaherpesvirus 1 [1], the selectivity ratio is 3. Besides, the IC50 in the series on Human alphaherpesvirus 1 [2] is 51 µg/mL (≈ 272 µM).
The corresponding values for `CC(=O)Nc1ccc2c(C)cc(N)nc2c1` are 3 and 10 µg/mL (≈ 46.5 µM).
As for `CC(=O)Nc1ccc2c(C)cc(Cl)nc2c1`, the selectivity ratio in the series on Human alphaherpesvirus 1 [1] is 4. This compound also had an IC50 with Human alphaherpesvirus 1 [2] of 21 µg/mL (≈ 89.5 µM).
On to `CN(C)c1ccc2ccc(N)nc2c1`, for which the selectivity ratio with Human alphaherpesvirus 1 [1] turned out to be 5. Also, half-maximal inhibition with Human alphaherpesvirus 1 [2] (IC50) was put at 2 µg/mL (≈ 10.7 µM).
With `Cc1cc(N(C)C)nc2cc(N)ccc12`, the selectivity ratio in the series with Human alphaherpesvirus 1 [1] worked out at 2. The compound further had an IC50 with Human alphaherpesvirus 1 [2] of 6 µg/mL (≈ 29.8 µM).
The corresponding values for `Cc1cc(N)nc2cc(N)ccc12` are 7 and 4 µg/mL (≈ 23.1 µM).
In the case of `Cc1cnc2cc(N(C)C)ccc2c1`, in the series on Human alphaherpesvirus 1 [1], the selectivity ratio stood at 9. The compound further yielded an IC50 with Human alphaherpesvirus 1 [2] of 7.6 µg/mL (≈ 40.8 µM).
In the case of `Cc1c(N(C)C)nc2cc(N(C)C)ccc2c1Cl`, the IC50 with KB (Homo sapiens) is above 32 µg/mL; with Human alphaherpesvirus 1 [2] it was 49 µg/mL (≈ 186 µM).
As for `Nc1ccc2ccc(N)nc2c1`, 10 µg/mL (≈ 62.8 µM) corresponded to half-maximal inhibition in the series with Human alphaherpesvirus 1 [2] (IC50).
With `CNc1cc(C)nc2cc(N(C)C)ccc12`, the selectivity ratio in the series on Human alphaherpesvirus 1 [1] is 2. In the series with Human alphaherpesvirus 1 [2], this compound returned an IC50 of 6 µg/mL (≈ 27.9 µM).
As for `CNc1ccc2ccc(N(C)C)cc2n1`, the selectivity ratio with Human alphaherpesvirus 1 [1] amounted to 2. Also, inhibition in the series on Human alphaherpesvirus 1 [2] was half-maximal at 11 µg/mL (≈ 54.7 µM) (IC50).
For `Cc1ccc2ccc(N(C)C)cc2n1`, the selectivity ratio in the series with Human alphaherpesvirus 1 [1] was 9. For the same compound, in the series with Human alphaherpesvirus 1 [2], half-maximal inhibition (IC50) required 4.5 µg/mL (≈ 24.2 µM).
`Cc1ccnc2cc(N)ccc12`: the selectivity ratio in the series with Human alphaherpesvirus 1 [1] was determined as 2. In the series with Human alphaherpesvirus 1 [2], this compound displayed an IC50 of 40 µg/mL (≈ 253 µM).
Consider `Cc1c(Cl)nc2cc(N(C)C)ccc2c1Cl`, for which the values for the IC50 in the series on KB (Homo sapiens) and with Human alphaherpesvirus 1 [2] were above 32 µg/mL and 13 µg/mL (≈ 51 µM), respectively. Moreover, the selectivity ratio with Human alphaherpesvirus 1 [1] was determined as 2.
As to `CC(=O)Nc1ccc2c(C)cc(N(C)C)nc2c1`, the selectivity ratio in the series with Human alphaherpesvirus 1 [1] came to 6. The IC50 in the series with Human alphaherpesvirus 1 [2] turned out to be 18 µg/mL (≈ 74 µM).
Regarding `Cc1cc(N(C)C)c2ccc(N(C)C)cc2n1`, in the series with Human alphaherpesvirus 1 [1], the selectivity ratio amounted to 2. This compound displayed an IC50 in the series on Human alphaherpesvirus 1 [2] of 9 µg/mL (≈ 39.2 µM).
In the same order, the values of `CN(C)c1ccc2ccc(O)nc2c1` are 5 and 30 µg/mL (≈ 159 µM).
For `Cc1c(O)nc2cc(N(C)C)ccc2c1O`, the IC50 in the series on Human alphaherpesvirus 1 [3] worked out at 29 µg/mL (≈ 133 µM). Moreover, the selectivity ratio in the series with Human alphaherpesvirus 1 [1] was 3.
For the compound `CN(C)c1ccc2c(N(C)C)cc(N(C)C)nc2c1`, in the series on Human alphaherpesvirus 1 [1], the selectivity ratio stood at 4. Further, the IC50 in the series on Human alphaherpesvirus 1 [2] is 5 µg/mL (≈ 19.4 µM).
In the case of `Cc1cc(Cl)c2ccc(N(C)C)cc2n1`, the selectivity ratio in the series with Human alphaherpesvirus 1 [1] stood at 3. Further, in the series on Human alphaherpesvirus 1 [2], the IC50 came out at 7 µg/mL (≈ 31.7 µM).
In the case of `Cc1cc(O)c2ccc(N(C)C)cc2n1`, the selectivity ratio with Human alphaherpesvirus 1 [1] was determined as 19. The same compound returned an IC50 in the series on Human alphaherpesvirus 1 [2] of 23 µg/mL (≈ 114 µM).
Regarding `CC(=O)Nc1ccc2c(C)ccnc2c1`, the selectivity ratio in the series with Human alphaherpesvirus 1 [1] was found to be 7. For the same compound, in the series on Human alphaherpesvirus 1 [2], the IC50 is 31 µg/mL (≈ 155 µM).
Regarding `Nc1nc2c(ncn2COCCO)c(=O)[nH]1` [ACYCLOVIR], in the series with Human alphaherpesvirus 1 [1], the selectivity ratio is above 38. Further, the IC50 in the series on Human alphaherpesvirus 1 [2] worked out at 2.6 µg/mL (≈ 11.5 µM).
`CCC(=O)C(CCCCCCOc1ccc(OC)cc1Cl)C(=O)CC` [ARILDONE]: the selectivity ratio in the series with Human alphaherpesvirus 1 [1] came out at 7. In the series with Human alphaherpesvirus 1 [2], half-maximal inhibition (IC50) required 11 µg/mL (≈ 29.8 µM).
As for `CCN(CC)CCCC(C)Nc1ccnc2cc(Cl)ccc12` (stereo not given) [CHLOROQUINE], the selectivity ratio in the series with Human alphaherpesvirus 1 [1] was 3. For the same compound, the IC50 in the series with Human alphaherpesvirus 1 [2] turned out to be 27 µg/mL (≈ 84.4 µM).
With `O=C(O)P(=O)(O)O` [FOSCARNET], the selectivity ratio in the series on Human alphaherpesvirus 1 [1] was 8. This compound also yielded an IC50 with Human alphaherpesvirus 1 [2] of 189 µg/mL (≈ 1500 µM).
In the case of `Nc1ncnc2c1ncn2[C@@H]1O[C@H](CO)[C@@H](O)[C@@H]1O` [VIDARABINE], the selectivity ratio in the series on Human alphaherpesvirus 1 [1] was determined as 7. Besides, the midpoint of inhibition in the series on Human alphaherpesvirus 1 [2], the IC50, lay at 5.6 µg/mL (≈ 21 µM).
